The results in this text go back to ChEMBL document CHEMBL5696442, “Discovery of type II inhibitors of TGFβ-activated kinase 1 (TAK1) and mitogen-activated protein kinase kinase kinase kinase 2 (MAP4K2)” (J Med Chem, 2015).

Test [1] deals with Tyrosine-protein kinase Fer (Homo sapiens, UniProt P16591). As to the kind of experiment: Inhibition of FER Lys1 labeling site in human Huh-7 cell lysate at 1 uM by KiNativ Profiling analysis relative to control. It counts as subcellular.
Test [2] has as its target Serine/threonine-protein kinase SIK3 (Homo sapiens) (UniProt Q9Y2K2). Briefly: Inhibition of QSK Lys2 labeling site in human A-375 cells at 0.5 uM by KiNativ Profiling analysis relative to control. It counts as cell-based.
Test [3] addresses Serine/threonine-protein kinase SMG1 (Homo sapiens) (UniProt Q96Q15). Briefly: Inhibition of SMG1 ATP labeling site harbouring SYPYLFKGLEDLHLDER in human A-375 cells at 0.5 uM by KiNativ Profiling analysis relative to control. It counts as cell-based. The method in brief:
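Live A375 melanoma cells treated with compound at 5 or 0.5 μM, then lysed. Lysate kinases were labeled with a lysine-reactive ATP or ADP-biotin probe. Inhibition was read as protection of labeling sites from the probe.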

Test [4] has as its target T1, Aurora kinase A (Homo sapiens) (UniProt O14965).
T1 sequence (whole entry): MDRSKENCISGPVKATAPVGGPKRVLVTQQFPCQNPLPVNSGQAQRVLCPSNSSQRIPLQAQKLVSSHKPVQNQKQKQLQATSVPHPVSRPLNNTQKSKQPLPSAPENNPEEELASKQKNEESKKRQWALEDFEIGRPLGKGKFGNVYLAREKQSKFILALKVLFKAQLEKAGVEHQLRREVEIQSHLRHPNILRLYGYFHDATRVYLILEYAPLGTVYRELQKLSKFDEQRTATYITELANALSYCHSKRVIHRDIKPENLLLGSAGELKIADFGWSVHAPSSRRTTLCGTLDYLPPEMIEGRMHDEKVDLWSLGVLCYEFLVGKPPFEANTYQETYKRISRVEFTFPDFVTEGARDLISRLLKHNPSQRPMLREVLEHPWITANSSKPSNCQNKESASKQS
Briefly: Inhibition of AurA ATP Loop labeling site in human A-375 cells at 0.05 uM by KiNativ Profiling analysis relative to control. Type of test: cell-based.

Test [5] addresses Misshapen-like kinase 1 (Homo sapiens) (UniProt Q8N4C8). As to the kind of experiment: Inhibition of ZC3/MINK Lys2 labeling site in human A-375 cells at 0.5 uM by KiNativ Profiling analysis relative to control. Type of test: cell-based.
The target in test [6] is Serine/threonine-protein kinase 26 (Homo sapiens) (UniProt Q9P289). Briefly: Inhibition of MST4 ACT labeling site in human A-375 cells at 0.5 uM by KiNativ Profiling analysis relative to control. It counts as cell-based.
For test [7], the target named is Receptor tyrosine-protein kinase erbB-3 (Homo sapiens) (UniProt P21860). As to the kind of experiment: Inhibition of HER3/ErbB3 ACT labeling site in human A-375 cells at 0.05 uM by KiNativ Profiling analysis relative to control. Type of test: cell-based.
Test [8] has as its target Cyclin-dependent kinase 4 (Homo sapiens) (UniProt P11802). As to the kind of experiment: Inhibition of CDK4 Lys2 labeling site in human A-375 cells at 5 uM by KiNativ Profiling analysis relative to control. Type of test: cell-based. In a few lines:
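Live A375 melanoma cells were treated with compound at 5 or 0.5 μM. The cells were then lysed, and the lysates were labeled with a lysine-reactive ATP or ADP-biotin acyl probe (KiNativ). Inhibition is the compound's protection of each kinase labeling-site peptide from probe labeling, relative to untreated control.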

Test [9] concerns the target Serine/threonine-protein kinase/endoribonuclease IRE1 (Homo sapiens) (UniProt O75460). Briefly: Inhibition of IRE1 Lys2 labeling site in human A-375 cells at 0.5 uM by KiNativ Profiling analysis relative to control. It counts as cell-based.
For test [10], the target named is Proto-oncogene tyrosine-protein kinase Src (Homo sapiens, UniProt P12931). As to the kind of experiment: Inhibition of SRC Lys1 labeling site in human A-375 cells at 0.5 uM by KiNativ Profiling analysis relative to control. It counts as cell-based.
The target of test [11] is Serine/threonine-protein kinase WNK2 (Homo sapiens) (UniProt Q9Y3S1). Briefly: Inhibition of Wnk2 Lys2 labeling site in human A-375 cells at 0.05 uM by KiNativ Profiling analysis relative to control. Type of test: cell-based.
The target in test [12] is T2, Dual specificity mitogen-activated protein kinase kinase 3 (Homo sapiens) (UniProt P46734).
T2 sequence (whole entry): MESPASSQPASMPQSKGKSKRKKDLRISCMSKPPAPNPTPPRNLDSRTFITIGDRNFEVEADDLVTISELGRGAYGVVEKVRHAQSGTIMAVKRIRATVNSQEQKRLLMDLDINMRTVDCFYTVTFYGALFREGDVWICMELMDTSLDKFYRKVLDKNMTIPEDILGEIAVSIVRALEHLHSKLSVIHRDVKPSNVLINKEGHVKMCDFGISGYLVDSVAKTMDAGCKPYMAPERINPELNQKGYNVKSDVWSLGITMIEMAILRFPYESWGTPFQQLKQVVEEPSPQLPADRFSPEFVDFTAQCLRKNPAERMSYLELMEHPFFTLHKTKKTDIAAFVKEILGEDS
Briefly: Inhibition of MAP2K3 Lys2 labeling site in human A-375 cells at 5 uM by KiNativ Profiling analysis relative to control. Type of test: cell-based.

Test [13] addresses Serine/threonine-protein kinase MRCK beta (Homo sapiens) (UniProt Q9Y5S2). As to the kind of experiment: Inhibition of MRCKb in human A-375 cells at 0.05 uM by KiNativ Profiling analysis relative to control. Type of test: cell-based.
Test [14] concerns the target Misshapen-like kinase 1 (Homo sapiens) (UniProt Q8N4C8). Briefly: Inhibition of ZC3/MINK Lys2 labeling site in human A-375 cells at 0.05 uM by KiNativ Profiling analysis relative to control. It counts as cell-based.
In test [15] the target is T3, Mitogen-activated protein kinase kinase kinase 2 (Homo sapiens) (UniProt Q9Y2U5).
T3 sequence (whole entry): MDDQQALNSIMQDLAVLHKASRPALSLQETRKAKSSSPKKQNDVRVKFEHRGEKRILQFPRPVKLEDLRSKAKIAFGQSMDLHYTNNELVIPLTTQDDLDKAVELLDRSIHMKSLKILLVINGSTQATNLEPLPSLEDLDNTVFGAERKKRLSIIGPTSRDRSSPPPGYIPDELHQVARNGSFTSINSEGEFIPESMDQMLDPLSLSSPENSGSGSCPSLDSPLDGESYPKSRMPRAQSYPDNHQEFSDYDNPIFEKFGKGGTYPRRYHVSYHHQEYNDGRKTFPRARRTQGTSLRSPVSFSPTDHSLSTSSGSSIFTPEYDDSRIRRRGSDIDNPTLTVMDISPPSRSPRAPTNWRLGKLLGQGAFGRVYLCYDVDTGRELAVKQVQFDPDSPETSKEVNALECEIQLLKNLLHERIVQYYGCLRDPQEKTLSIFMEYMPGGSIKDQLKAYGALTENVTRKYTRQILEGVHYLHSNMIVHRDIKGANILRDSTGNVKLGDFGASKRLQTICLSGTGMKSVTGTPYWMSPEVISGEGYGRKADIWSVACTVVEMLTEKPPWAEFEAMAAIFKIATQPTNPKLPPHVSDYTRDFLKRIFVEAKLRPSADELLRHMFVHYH
As to the kind of experiment: Inhibition of MAP3K2 Lys1 labeling site harbouring VYLCYDVDTGRELAVKQVQFDPDSPETSKEVNALECEIQLLK in human A-375 cells at 0.5 uM by KiNativ Profiling analysis relative to control. Type of test: cell-based.

The structures appear in SMILES notation.

Misshapen-like kinase 1 (Homo sapiens), sequence (Q8N4C8 whole entry, looked up): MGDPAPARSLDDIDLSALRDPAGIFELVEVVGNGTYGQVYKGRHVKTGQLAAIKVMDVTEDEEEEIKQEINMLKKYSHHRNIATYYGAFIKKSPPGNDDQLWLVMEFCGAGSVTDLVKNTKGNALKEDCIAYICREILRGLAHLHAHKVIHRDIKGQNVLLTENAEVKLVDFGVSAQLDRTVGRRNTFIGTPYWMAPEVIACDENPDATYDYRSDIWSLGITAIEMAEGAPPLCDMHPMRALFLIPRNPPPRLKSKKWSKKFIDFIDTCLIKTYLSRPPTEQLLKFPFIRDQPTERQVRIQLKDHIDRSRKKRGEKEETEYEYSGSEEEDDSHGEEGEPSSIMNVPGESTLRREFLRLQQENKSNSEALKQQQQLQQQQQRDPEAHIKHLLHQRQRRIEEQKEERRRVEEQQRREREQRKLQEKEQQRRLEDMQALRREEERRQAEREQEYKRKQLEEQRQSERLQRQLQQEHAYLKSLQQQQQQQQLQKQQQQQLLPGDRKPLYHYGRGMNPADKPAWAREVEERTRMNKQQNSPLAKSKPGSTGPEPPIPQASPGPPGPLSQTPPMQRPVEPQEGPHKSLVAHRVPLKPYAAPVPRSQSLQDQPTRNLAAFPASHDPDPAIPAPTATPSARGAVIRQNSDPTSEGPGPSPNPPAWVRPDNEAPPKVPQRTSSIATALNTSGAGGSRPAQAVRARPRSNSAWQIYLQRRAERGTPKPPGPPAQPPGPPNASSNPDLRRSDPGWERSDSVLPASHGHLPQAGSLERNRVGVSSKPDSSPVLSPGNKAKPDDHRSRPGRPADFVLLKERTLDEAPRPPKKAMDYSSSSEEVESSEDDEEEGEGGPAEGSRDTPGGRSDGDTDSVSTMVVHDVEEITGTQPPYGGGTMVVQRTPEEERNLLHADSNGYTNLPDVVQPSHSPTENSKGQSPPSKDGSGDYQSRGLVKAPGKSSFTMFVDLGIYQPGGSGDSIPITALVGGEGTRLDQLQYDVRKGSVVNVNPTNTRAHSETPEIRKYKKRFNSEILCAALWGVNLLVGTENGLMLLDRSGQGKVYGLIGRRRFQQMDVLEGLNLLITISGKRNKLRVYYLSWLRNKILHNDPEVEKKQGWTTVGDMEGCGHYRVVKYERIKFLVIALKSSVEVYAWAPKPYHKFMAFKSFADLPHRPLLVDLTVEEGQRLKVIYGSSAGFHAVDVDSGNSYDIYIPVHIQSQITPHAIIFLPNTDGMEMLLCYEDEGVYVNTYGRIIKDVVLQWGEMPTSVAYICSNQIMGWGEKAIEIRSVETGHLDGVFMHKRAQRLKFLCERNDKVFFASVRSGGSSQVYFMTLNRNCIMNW
Serine/threonine-protein kinase 26 (Homo sapiens), sequence (Q9P289 2-416 limits assumed): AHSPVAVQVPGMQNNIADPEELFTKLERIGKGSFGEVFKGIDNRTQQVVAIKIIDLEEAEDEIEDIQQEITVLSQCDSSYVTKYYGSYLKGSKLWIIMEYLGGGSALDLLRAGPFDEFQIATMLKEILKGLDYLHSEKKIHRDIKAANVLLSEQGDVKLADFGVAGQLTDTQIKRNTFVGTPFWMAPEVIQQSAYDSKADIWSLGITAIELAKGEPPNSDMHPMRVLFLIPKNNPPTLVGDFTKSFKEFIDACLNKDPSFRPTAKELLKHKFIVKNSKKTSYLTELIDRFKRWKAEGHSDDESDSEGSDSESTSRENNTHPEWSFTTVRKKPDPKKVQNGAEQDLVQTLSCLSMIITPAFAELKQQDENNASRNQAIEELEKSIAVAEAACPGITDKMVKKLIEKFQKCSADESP
Serine/threonine-protein kinase/endoribonuclease IRE1 (Homo sapiens), sequence (O75460 19-977 limits assumed): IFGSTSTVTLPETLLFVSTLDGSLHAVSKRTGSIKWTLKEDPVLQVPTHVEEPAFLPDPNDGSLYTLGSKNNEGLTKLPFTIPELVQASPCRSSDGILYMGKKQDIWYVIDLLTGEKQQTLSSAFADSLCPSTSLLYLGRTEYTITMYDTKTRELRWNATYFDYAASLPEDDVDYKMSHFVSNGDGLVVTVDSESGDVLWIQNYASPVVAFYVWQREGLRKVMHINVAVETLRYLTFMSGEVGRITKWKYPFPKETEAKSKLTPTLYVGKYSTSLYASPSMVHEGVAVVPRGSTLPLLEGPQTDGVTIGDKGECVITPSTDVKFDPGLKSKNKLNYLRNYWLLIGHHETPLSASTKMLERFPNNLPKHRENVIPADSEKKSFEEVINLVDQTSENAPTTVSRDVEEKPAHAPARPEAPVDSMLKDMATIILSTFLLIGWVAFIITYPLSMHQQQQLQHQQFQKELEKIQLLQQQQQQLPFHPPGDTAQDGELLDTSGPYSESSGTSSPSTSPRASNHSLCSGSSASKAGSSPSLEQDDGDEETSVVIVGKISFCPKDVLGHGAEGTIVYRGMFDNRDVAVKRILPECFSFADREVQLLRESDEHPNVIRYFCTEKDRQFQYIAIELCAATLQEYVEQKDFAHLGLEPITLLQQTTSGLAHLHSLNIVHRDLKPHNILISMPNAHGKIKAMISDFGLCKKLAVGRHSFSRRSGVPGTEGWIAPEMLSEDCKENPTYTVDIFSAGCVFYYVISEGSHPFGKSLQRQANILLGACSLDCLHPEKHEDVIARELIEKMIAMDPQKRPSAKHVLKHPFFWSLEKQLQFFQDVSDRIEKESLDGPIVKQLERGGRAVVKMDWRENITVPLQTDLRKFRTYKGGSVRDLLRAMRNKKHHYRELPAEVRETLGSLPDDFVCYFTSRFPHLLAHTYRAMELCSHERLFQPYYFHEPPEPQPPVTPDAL
Receptor tyrosine-protein kinase erbB-3 (Homo sapiens), sequence (P21860 whole entry): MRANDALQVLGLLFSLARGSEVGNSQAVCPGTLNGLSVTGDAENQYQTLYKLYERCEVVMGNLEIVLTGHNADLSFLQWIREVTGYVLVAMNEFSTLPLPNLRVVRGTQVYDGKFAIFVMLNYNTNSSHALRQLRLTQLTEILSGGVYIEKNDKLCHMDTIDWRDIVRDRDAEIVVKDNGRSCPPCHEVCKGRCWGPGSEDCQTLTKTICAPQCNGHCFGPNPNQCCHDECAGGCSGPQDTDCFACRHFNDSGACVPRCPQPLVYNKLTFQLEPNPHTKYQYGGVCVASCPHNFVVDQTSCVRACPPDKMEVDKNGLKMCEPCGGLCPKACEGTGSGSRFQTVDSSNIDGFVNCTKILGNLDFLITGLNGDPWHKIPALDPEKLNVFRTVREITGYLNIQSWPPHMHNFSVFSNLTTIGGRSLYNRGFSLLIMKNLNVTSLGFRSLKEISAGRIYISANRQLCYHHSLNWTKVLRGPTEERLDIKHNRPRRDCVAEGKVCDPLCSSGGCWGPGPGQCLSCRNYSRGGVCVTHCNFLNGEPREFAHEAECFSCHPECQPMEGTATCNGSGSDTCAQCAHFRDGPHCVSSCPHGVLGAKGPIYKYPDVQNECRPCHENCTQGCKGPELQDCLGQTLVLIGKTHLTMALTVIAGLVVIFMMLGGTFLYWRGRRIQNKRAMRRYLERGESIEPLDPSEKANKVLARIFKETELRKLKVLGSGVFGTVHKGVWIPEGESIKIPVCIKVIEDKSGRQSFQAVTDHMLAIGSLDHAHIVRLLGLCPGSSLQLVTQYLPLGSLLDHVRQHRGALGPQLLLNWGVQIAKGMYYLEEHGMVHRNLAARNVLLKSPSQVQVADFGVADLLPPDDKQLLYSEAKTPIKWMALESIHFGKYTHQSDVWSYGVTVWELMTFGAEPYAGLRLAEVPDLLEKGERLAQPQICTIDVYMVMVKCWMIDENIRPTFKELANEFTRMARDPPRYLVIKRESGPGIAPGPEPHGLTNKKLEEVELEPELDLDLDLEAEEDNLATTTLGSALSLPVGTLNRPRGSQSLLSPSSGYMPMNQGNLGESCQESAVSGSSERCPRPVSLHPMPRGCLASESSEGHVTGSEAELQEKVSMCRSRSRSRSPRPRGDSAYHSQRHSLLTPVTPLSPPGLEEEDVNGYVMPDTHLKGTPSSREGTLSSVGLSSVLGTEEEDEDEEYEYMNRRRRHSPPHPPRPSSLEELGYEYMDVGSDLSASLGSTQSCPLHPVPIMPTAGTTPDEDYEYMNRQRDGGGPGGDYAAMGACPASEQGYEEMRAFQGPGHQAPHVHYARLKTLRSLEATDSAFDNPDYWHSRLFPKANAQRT
Proto-oncogene tyrosine-protein kinase Src, sequence (P12931 2-536 limits assumed): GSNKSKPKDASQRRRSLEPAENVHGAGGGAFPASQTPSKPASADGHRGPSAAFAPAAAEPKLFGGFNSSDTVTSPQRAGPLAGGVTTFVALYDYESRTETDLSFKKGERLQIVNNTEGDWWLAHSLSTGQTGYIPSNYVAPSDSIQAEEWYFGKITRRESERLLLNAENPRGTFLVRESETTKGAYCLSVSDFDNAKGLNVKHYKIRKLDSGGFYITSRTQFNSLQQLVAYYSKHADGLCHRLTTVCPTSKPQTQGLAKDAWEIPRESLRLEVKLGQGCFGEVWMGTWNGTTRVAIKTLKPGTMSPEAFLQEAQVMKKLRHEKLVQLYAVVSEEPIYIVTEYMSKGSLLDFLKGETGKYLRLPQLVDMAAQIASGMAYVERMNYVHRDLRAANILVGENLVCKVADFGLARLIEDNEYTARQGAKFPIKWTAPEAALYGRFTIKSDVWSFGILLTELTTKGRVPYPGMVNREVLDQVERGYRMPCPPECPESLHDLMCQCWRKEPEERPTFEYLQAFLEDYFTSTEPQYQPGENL
Cyclin-dependent kinase 4 (Homo sapiens), sequence (P11802 whole entry): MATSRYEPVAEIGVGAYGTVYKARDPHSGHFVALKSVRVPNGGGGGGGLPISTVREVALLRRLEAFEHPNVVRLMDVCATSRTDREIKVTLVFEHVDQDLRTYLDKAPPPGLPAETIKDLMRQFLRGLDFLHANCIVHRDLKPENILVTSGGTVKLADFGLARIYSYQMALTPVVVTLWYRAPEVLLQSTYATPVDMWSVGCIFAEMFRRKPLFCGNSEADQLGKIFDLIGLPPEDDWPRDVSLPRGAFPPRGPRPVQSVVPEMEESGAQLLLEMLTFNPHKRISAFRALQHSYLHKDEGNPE

As a reminder, the inhibition is the relative decrease from the control value, in per cent. As to `CNc1cc(Oc2cc(C(=O)Nc3cc(N4CCN(C)CC4)cc(C(F)(F)F)c3)ccc2C)ncn1`, the inhibition in [1] worked out at 10.6%.
As to `CCN1CCN(Cc2ccc(NC(=O)c3ccc(C)c(/C=C/c4cnc5[nH]ccc5c4OC)c3)cc2C(F)(F)F)CC1`, the inhibition in test [2] was found to be 40.3%; in test [3], 33.7%; in test [4] it was 14.1%; in [5], 48.1%; in test [6], 18.3%; in [7], 11.2%. In addition, the inhibition in [8] is 6.7%; in test [9], -9.6%; in test [10], 72.5%; in test [11], 7.1%; in [12], -6.9%; in test [13], 12.1%. The inhibition in test [14] is 19.5%; in [15], -0.7%.
As to `CNc1cc(Oc2cc(C(=O)Nc3cc(-n4cnc(C)c4)cc(C(F)(F)F)c3)ccc2C)ncn1`, the inhibition in test [1] was 18.2%.
For `CCN1CCN(Cc2ccc(NC(=O)c3ccc(C)c(Oc4ccnc5[nH]ccc45)c3)cc2C(F)(F)F)CC1`, the inhibition in test [2] came to 39.8%; in [3], 3%; in test [4], 32.5%; in test [5], 70.8%; in [6], 31.3%; in test [7], 4.1%. Besides, the inhibition in [8] was 2.9%; in [9] it was 4.5%; in [10], 77.2%; in [11], -3.5%; in test [12], -5.7%; in test [13], -8.8%. Besides, the inhibition was determined as 32.6% in test [14] and 17.4% in test [15].
